Data published in ChEMBL document CHEMBL1149910, “2-(6-aryl-3(Z)-hexen-1,5-diynyl)anilines as a new class of potent antitubulin agents” (J Med Chem, 2008).

Assays:
Assay type in all cases: functional
MDA-MB-435 = assay: Cytotoxicity against human MDA-MB-435 cells
Outline: (§1)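 Tested in the NCI in vitro antitumor screening protocol across a tumor cell line panel. GI₅₀ is the concentration producing a 50% reduction in cell growth.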

K562 [1] = assay: Cell cycle arrest in human K562 cells assessed as accumulation at G2/M phase at 50 uM after 24 hrs by flow cytometry
Outline: (§2)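 K-562 human leukemia cells were grown in RPMI 1640 with 10% fetal calf serum, glutamine and penicillin/streptomycin at 37 °C in 5% CO₂. Cells were exposed to compound at 50 µM for 24 h, then pelleted and PBS-washed. They were fixed in ice-cold ethanol for 30 min, treated with 1 mg/mL RNase A at 37 °C for 30 min, and stained with propidium iodide and Triton X-100 for 30 min at room temperature in the dark. Per-phase and sub-G1 percentages came from flow cytometry gating.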

UACC-62 = assay: Cytotoxicity against human UACC62 cells; details: read-out: pGI50 (converted)
Outline: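 NCI in vitro antitumor screening protocol; GI50 taken as the concentration giving 50% reduction in cell growth.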

K562 [2] = assay: Cell cycle arrest in human K562 cells assessed as accumulation at sub-G1 phase at 50 uM after 24 hrs by flow cytometry; outline: as §2
SNB-75 = assay: Cytotoxicity against human SNB75 cells; details: read-out: pGI50 (converted); outline: as §1
K562 [3] = assay: Cell cycle arrest in human K562 cells assessed as accumulation at G0/G1 phase at 50 uM after 24 hrs by flow cytometry; outline: as §2
HCT-15 = assay: Cytotoxicity against human HCT15 cells; outline: as §1
OVCAR-3 = assay: Cytotoxicity against human OVCAR-3 cells; outline: as §1
K562 [4] = assay: Cell cycle arrest in human K562 cells assessed as accumulation at S phase at 50 uM after 24 hrs by flow cytometry; outline: as §2
K562 [5] = assay: Cytotoxicity against human K562 cells; outline: as §1
MDA-MB-231 [6] = assay: Cytotoxicity against human MDA-MB-231 cells; outline: as §1
MDA-MB-231 [7] = assay: Cell cycle arrest in human MDA-MB-231 cells assessed as accumulation of 2N cells at 2 uM after 24 hrs by flow cytometry
MDA-MB-231 [8] = assay: Cell cycle arrest in human MDA-MB-231 cells assessed as accumulation at sub-G1 phase at 2 uM after 72 hrs by flow cytometry
MDA-MB-231 [9] = assay: Cell cycle arrest in human MDA-MB-231 cells assessed as accumulation of 2N cells at 2 uM after 72 hrs by flow cytometry
MDA-MB-231 [10] = assay: Cell cycle arrest in human MDA-MB-231 cells assessed as accumulation of 4N cells at 2 uM after 72 hrs by flow cytometry
MDA-MB-231 [11] = assay: Cell cycle arrest in human MDA-MB-231 cells assessed as accumulation at sub-G1 phase at 2 uM after 24 hrs by flow cytometry
MDA-MB-231 [12] = assay: Cell cycle arrest in human MDA-MB-231 cells assessed as accumulation of >4N cells at 2 uM after 24 hrs by flow cytometry
MDA-MB-231 [13] = assay: Cell cycle arrest in human MDA-MB-231 cells assessed as accumulation of >4N cells at 2 uM after 72 hrs by flow cytometry
MDA-MB-231 [14] = assay: Cell cycle arrest in human MDA-MB-231 cells assessed as accumulation of 4N cells at 2 uM after 24 hrs by flow cytometry

SMILES: Nc1ccccc1C#C/C=C\C#Cc1ccccc1OC(F)(F)F
- GI50 (MDA-MB-435): 1260 nM
- Activity (K562 [1]): 71.4%
- GI50 (UACC-62): 6310 nM
- Activity (K562 [2]): 30.55%
- GI50 (SNB-75): 2510 nM
- Activity (K562 [3]): 4.5%
- GI50 (HCT-15): 3980 nM
- GI50 (OVCAR-3): 3980 nM
- Activity (K562 [4]): 24.1%
- GI50 (K562 [5]): 2510 nM
- GI50 (MDA-MB-231 [6]): 5010 nM

SMILES: Nc1ccccc1C#C/C=C\C#Cc1ccccc1[N+](=O)[O-]
- GI50 (MDA-MB-435): 398 nM
- Activity (K562 [1]): 16.3%
- GI50 (UACC-62): 2000 nM
- Activity (K562 [2]): 11.13%
- GI50 (SNB-75): 12600 nM
- Activity (K562 [3]): 42.7%
- GI50 (HCT-15): 794 nM
- GI50 (OVCAR-3): 3980 nM
- Activity (K562 [4]): 41%
- GI50 (K562 [5]): 501 nM
- GI50 (MDA-MB-231 [6]): 398 nM

SMILES: Nc1ccccc1C#C/C=C\C#CC#C/C=C\C#Cc1ccccc1N
- GI50 (MDA-MB-435): 3160 nM
- Activity (K562 [1]): 52.2%
- GI50 (UACC-62): 2000 nM
- Activity (K562 [2]): 9.19%
- GI50 (SNB-75): 3160 nM
- Activity (K562 [3]): 22.8%
- GI50 (HCT-15): 3980 nM
- GI50 (OVCAR-3): 2510 nM
- Activity (K562 [4]): 25%
- GI50 (K562 [5]): 794 nM
- GI50 (MDA-MB-231 [6]): 1580 nM

SMILES: Nc1ccccc1C#C/C=C\C#Cc1ccc([N+](=O)[O-])cc1
- Activity (K562 [1]): 18.8%
- Activity (K562 [2]): 15.78%
- Activity (K562 [3]): 35%
- Activity (K562 [4]): 46.2%

SMILES: Nc1ccccc1C#C/C=C\C#Cc1ccccc1F
- GI50 (MDA-MB-435): 2000 nM
- Activity (K562 [1]): 37%
- GI50 (UACC-62): 7940 nM
- Activity (K562 [2]): 11.5%
- Activity (K562 [3]): 22.1%
- GI50 (HCT-15): 5010 nM
- GI50 (OVCAR-3): 3160 nM
- Activity (K562 [4]): 40.9%
- GI50 (K562 [5]): 3160 nM
- GI50 (MDA-MB-231 [6]): 10000 nM

SMILES: COc1cc2c(c(OC)c1OC)-c1ccc(OC)c(=O)cc1[C@@H](NC(C)=O)CC2 [COLCHICINE]
- GI50 (MDA-MB-435): 10 nM
- Activity (MDA-MB-231 [7]): 10.2%
- Activity (MDA-MB-231 [8]): 60%
- Activity (MDA-MB-231 [9]): 6.9%
- GI50 (UACC-62): 25.1 nM
- GI50 (SNB-75): 25.1 nM
- Activity (MDA-MB-231 [10]): 21.6%
- Activity (MDA-MB-231 [11]): 23.3%
- GI50 (HCT-15): 126 nM
- GI50 (OVCAR-3): 15.8 nM
- GI50 (K562 [5]): 12.6 nM
- Activity (MDA-MB-231 [12]): 11.3%
- Activity (MDA-MB-231 [13]): 11.5%
- Activity (MDA-MB-231 [14]): 55.2%
- GI50 (MDA-MB-231 [6]): 316 nM

SMILES: Nc1ccccc1C#C/C=C\C#Cc1ccc(F)cc1F
- GI50 (MDA-MB-435): 2510 nM
- Activity (K562 [1]): 34.4%
- GI50 (UACC-62): 15800 nM
- Activity (K562 [2]): 10.04%
- Activity (K562 [3]): 32.5%
- GI50 (HCT-15): 12600 nM
- GI50 (OVCAR-3): 6310 nM
- Activity (K562 [4]): 33.1%
- GI50 (K562 [5]): 5010 nM
- GI50 (MDA-MB-231 [6]): 15800 nM

SMILES: COc1ccc(/C=C\c2cc(OC)c(OC)c(OC)c2)cc1O [COMBRETASTATIN A4]
- GI50 (MDA-MB-435): 31.6 nM
- GI50 (UACC-62): 10 nM
- GI50 (SNB-75): 794 nM
- GI50 (HCT-15): 31.6 nM
- GI50 (OVCAR-3): 39.8 nM
- GI50 (K562 [5]): 31.6 nM
- GI50 (MDA-MB-231 [6]): 10 nM

SMILES: Nc1ccccc1C#C/C=C\C#Cc1c(F)c(F)c(F)c(F)c1F
- GI50 (MDA-MB-435): 15800 nM
- Activity (K562 [1]): 17.9%
- GI50 (UACC-62): 12600 nM
- Activity (K562 [2]): 27.34%
- GI50 (SNB-75): 39800 nM
- Activity (K562 [3]): 43.6%
- GI50 (HCT-15): 15800 nM
- GI50 (OVCAR-3): 15800 nM
- Activity (K562 [4]): 38.5%
- GI50 (K562 [5]): 15800 nM
- GI50 (MDA-MB-231 [6]): 2510 nM

SMILES: CCOC(=O)c1ccccc1C#C/C=C\C#Cc1ccccc1N
- Activity (K562 [1]): 81.4%
- Activity (K562 [2]): 28.68%
- Activity (K562 [3]): 5.9%
- Activity (K562 [4]): 12.7%
